hERG protect – hERG rescue from dofetilide block, primary screen, cell-based, CHO-hERG, FluxOR thallium flux, dofetilide IC70 | activation (rescue from dofetilide block), less the hit threshold, % at 10 µM | Voltage-gated inwardly rectifying potassium channel KCNH2 (Homo sapiens), Q12809 | AID 1511, 2009 | dofetilide IC70 present | 0.51% of 310,000 active;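 active = activation above the mean of controls blocked by dofetilide plus 5 SD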;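 also: thallium influx through hERG after potassium depolarization seen as dye fluorescence rise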
KCNQ1 block – inhibitors of human KCNQ1 channel, primary screen, cell-based, thallium flux, high-throughput; Potassium voltage-gated channel subfamily KQT member 1 (Homo sapiens), P51787; CHO-K1 KCNQ1, FluxOR thallium flux fluorescence; stronger effect = higher value; B-score at 10 µM; 1.3% of 310,000 active;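 active = compounds whose thallium flux B-score, printed positive for inhibition, exceeds three library SD while starting fluorescence stays within three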;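 also: channel opened by potassium depolarization with thallium stimulus after 20 min compound exposure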
KCNQ1 pot – potentiators or activators of KCNQ1 channel, primary screen, cell-based, thallium flux, high-throughput; Potassium voltage-gated channel subfamily KQT member 1 (Homo sapiens), P51787; B-score at 10 µM; 0.35% of 310,000 active; CHO-K1 KCNQ1, thallium flux FluxOR fluorescence; stronger effect = higher value; AID 2648, 2010;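 active = fluorescence ratio B-score, a plate-corrected score, at least three library SD, with initial intensity B-score within 5 SD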
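Medium – assay buffer, equal DMSO in all wells · Material – CHO-K1 cell line with stable KCNQ1 potassium channel expression · Signal – kinetic FluxOR thallium fluorescence, 10-s 1-Hz baseline, 110-s post-stimulus read · Compound – single concentration per compound, DMSO matched to controls · Schedule – 37 °C overnight plating, 90-min dark dye load, 20-min compound pretreatment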
Kir21 inh – inhibitors of mouse Kir2.1 inward-rectifier potassium channel; AID 1672, 2009; HEK293-Kir2.1, FluxOR thallium flux fluorescence; stronger effect = lower value; 0.85% of 310,000 active; B-score at 10 µM; Inward rectifier potassium channel 2 (Mus musculus), P35561;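 active = fluorescence ratio B-score at or below minus 3 SD of library scores, with starting-brightness B-score within 2 SD, cut at about -4.2 in these data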;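 also: channel flux triggered by added potassium and thallium sulfate stimulus; B-score of peak minus minimum fluorescence over baseline after thallium stimulus; more negative B-score means stronger Kir2.1 block with less thallium influx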
Target sequence (P35561 whole entry, looked up): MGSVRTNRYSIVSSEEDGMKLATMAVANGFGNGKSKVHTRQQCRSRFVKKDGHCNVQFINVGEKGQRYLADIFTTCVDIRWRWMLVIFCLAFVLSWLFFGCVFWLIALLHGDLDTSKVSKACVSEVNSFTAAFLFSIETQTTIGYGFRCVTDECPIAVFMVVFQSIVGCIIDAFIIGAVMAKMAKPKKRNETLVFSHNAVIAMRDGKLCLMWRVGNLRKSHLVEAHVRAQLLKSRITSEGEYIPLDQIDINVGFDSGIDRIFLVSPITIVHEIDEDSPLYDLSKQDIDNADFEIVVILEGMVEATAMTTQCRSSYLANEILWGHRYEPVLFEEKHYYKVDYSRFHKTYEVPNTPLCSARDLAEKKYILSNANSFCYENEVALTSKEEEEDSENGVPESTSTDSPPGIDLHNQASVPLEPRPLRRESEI
KCNK9 block – KCNK9 potassium channel inhibitors, primary screen, HEK293 cells, thallium flux | Potassium channel subfamily K member 9 (Homo sapiens), Q9NPC2 | FluxOR thallium flux fluorescence; stronger effect = lower value | B-score at 10 µM | 1.2% of 310,000 active;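 active = ratio B-score over 3 SD below the library mean, with starting fluorescence within 5 SD of its mean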;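 also: negative B-score means less thallium flux so channel inhibition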
KCNK3 block – human KCNK3 channel inhibitors, primary screen, CHO cells, FluxOR thallium flux, B-score. B-score at 10 µM. FluxOR fluorescence; stronger effect = lower value. 0.84% of 340,000 active. Potassium channel subfamily K member 3 (Homo sapiens), O14649;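 active = B-score under library mean minus 4 SD, starting fluorescence ratio at most library mean plus 5 SD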;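 also: more negative B-score means stronger inhibition of thallium flux through KCNK3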
KCNK9 block conf – KCNK9 potassium channel inhibitors, confirmation, HEK293 cells, thallium flux, duplicate. shares compounds with KCNK9 block. FluxOR thallium flux fluorescence. inhibition, % at 10 µM. 43% of 4,900 active. AID 492992, 2010;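 active = thallium signal inhibited by more than 5 SD of the compound-free buffer control wells, on both duplicate plates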;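 also: 0% = assay buffer control wells without compound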
Kir2-1 spec – mouse Kir2.1 channel inhibition, confirmation, selectivity assay for KCNK9 modulator project, cell-based, HEK293, thallium flux; shares compounds with KCNK9 block; Kir2.1 cells, FluxOR thallium flux fluorescence; inhibition, % at 10 µM; 4% of 4,900 active; AID 492993, 2010;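 active = thallium signal drop more than 5 SD beyond the mean of the no-compound control wells, seen in both duplicate plates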;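 also: signal is fluorescence rise after thallium addition divided by baseline fluorescence; plate controls were assay buffer only for no effect and full block by chlorpromazine control for full effect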
KCNK9 uninduced – thallium flux in non-induced HEK293 cells, confirmation, counter-screen for KCNK9 inhibitor project, cell-based, second counter screen, non-induced KCNK9-HEK293. shares compounds with KCNK9 block. FluxOR thallium flux. inhibition, % at 10 µM. 40% of 4,900 active;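 active = thallium signal drop beyond 5 SD of the untreated control mean, on both duplicate plates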;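 also: plate controls were buffer only IC0 wells for no effect and SID17386958 at its maximal inhibitory level for full effect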
* marks the source's active call; other numbers are inactive results; ! = not confirmed by another sample. Hits are enriched below; roughly 3.7% of the tested compounds scored in any of these assays.

`Cc1ccc(S(=O)(=O)N(C)C)cc1-n1c(SCC(=O)Nc2ccc(F)c(F)c2F)nc2ccccc2c1=O` gave hERG protect -2.6, KCNQ1 block inactive, KCNQ1 pot inactive, Kir21 inh 0.06, KCNK9 block -13.7*, KCNK3 block inactive, KCNK9 block conf 64.0%*, Kir2-1 spec inactive and KCNK9 uninduced 40.0%*.
Screening COc1cc(/C=C2/C(=N)N3C(=NC2=O)SN=C3S(C)(=O)=O)ccc1OC(=O)c1ccco1 returned hERG protect -7.4, KCNQ1 block inactive, KCNQ1 pot inactive, Kir21 inh -0.33, KCNK9 block inactive and KCNK3 block inactive.
`O=C(c1cccc(Cl)c1)C1CCCN(S(=O)(=O)c2ccccc2)C1` (centres undefined) gave hERG protect -7.8, KCNQ1 block inactive, KCNQ1 pot inactive, Kir21 inh -0.2, KCNK9 block inactive and KCNK3 block inactive.
Screening CC1Cc2ccccc2N1C(=O)c1ccc(N2CCCCC2)c([N+](=O)[O-])c1 (centres undefined) returned hERG protect -12.6, KCNQ1 block inactive, KCNQ1 pot inactive, Kir21 inh -0.16, KCNK9 block -11.2*, KCNK3 block inactive, KCNK9 block conf 49.0%*, Kir2-1 spec inactive and KCNK9 uninduced 25.0%*.
Screening O=[N+]([O-])c1cccc2ccc(/C=C/c3ccc(F)cc3)nc12 returned hERG protect -9.3, KCNQ1 block inactive, KCNQ1 pot inactive, Kir21 inh 0.58, KCNK9 block -13.4*, KCNK3 block inactive, KCNK9 block conf 48.0%*, Kir2-1 spec inactive and KCNK9 uninduced 31.5%*.
For c1cnc2ccc(C(c3nnnn3C3CCCC3)N3CCN(c4nc5ccccc5s4)CC3)cc2c1 (centres undefined) the results were hERG protect -7.9, KCNQ1 block inactive, KCNQ1 pot inactive, Kir21 inh 0.33, KCNK9 block -9.16*, KCNK3 block -9.1*, KCNK9 block conf inactive, Kir2-1 spec inactive and KCNK9 uninduced 40.0%*.
For Cc1sc2nc(CN3CCN(c4ccc(O)cc4)CC3)[nH]c(=O)c2c1C the results were hERG protect -4.2, KCNQ1 block inactive, KCNQ1 pot inactive, Kir21 inh -0.11, KCNK9 block inactive and KCNK3 block inactive.
For CN[C@H]1CC[C@@H](c2ccc(Cl)c(Cl)c2)c2ccccc21 the results were KCNQ1 block inactive, KCNQ1 pot inactive, Kir21 inh -6.25*, KCNK9 block -8.56*!, KCNK3 block inactive, KCNK9 block conf 34.0%* and Kir2-1 spec inactive.
For CCOC(=O)N1CCN(C(=O)COC(=O)c2ccc([N+](=O)[O-])cc2Cl)CC1 the results were KCNK3 block inactive.
`CCC(C)C(=O)Nc1cccc(SC)c1` (centres undefined) gave hERG protect -2.3, KCNQ1 block inactive, KCNQ1 pot inactive, Kir21 inh 0.94 and KCNK9 block inactive.
Screening CC(C)(C)[C@H]1C=C(C(=O)NCc2ccccc2)O[C@@H](OCCCCO)C1 returned hERG protect -4.0, KCNQ1 block inactive, KCNQ1 pot inactive, Kir21 inh -0.81, KCNK9 block inactive, KCNK3 block inactive, KCNK9 block conf inactive, Kir2-1 spec inactive and KCNK9 uninduced inactive.
`O=c1c2c(ncn2C2CCCC2)n(Cc2ccccc2)c(=O)n1CCOc1ccc(Br)cc1` gave hERG protect -9.3, KCNQ1 block inactive, KCNQ1 pot inactive, Kir21 inh -0.13, KCNK9 block inactive, KCNK3 block inactive, KCNK9 block conf inactive, Kir2-1 spec inactive and KCNK9 uninduced inactive.
COCCn1c(-c2ccc(OC)cc2)cnc1SCC(=O)Nc1cc(C)on1 was read as hERG protect -2.2, KCNQ1 block inactive, KCNQ1 pot inactive, Kir21 inh -0.05, KCNK9 block inactive and KCNK3 block inactive.
Screening CC1(C)CC(C(CCN(Cc2ccccc2)C(=O)c2ccco2)c2ccc(F)cc2)CCO1 (centres undefined) returned hERG protect -13.1, KCNQ1 block inactive, KCNQ1 pot inactive, Kir21 inh 1.37, KCNK9 block -10.4*, KCNK3 block inactive, KCNK9 block conf 67.0%*, Kir2-1 spec inactive and KCNK9 uninduced 49.5%*.
For O=C(O)/C=C/C(=O)Nc1ccc(Oc2ncnc3cc(Cl)ccc23)nc1 the results were hERG protect -6.9, KCNQ1 block inactive, KCNQ1 pot inactive, Kir21 inh -0.07 and KCNK9 block inactive.
Screening c1ccc(C2CCCN(Cc3nc(CC4CC4)no3)CC2)cc1 (centres undefined) returned hERG protect -11.8, KCNQ1 block inactive, KCNQ1 pot inactive, Kir21 inh 1.87, KCNK9 block inactive, KCNK3 block inactive, KCNK9 block conf inactive, Kir2-1 spec inactive and KCNK9 uninduced inactive.
`CCN(CC)CC(O)COc1ccccc1C(=O)CCc1ccccc1` (centres undefined) gave hERG protect -11.1, KCNQ1 block inactive, KCNQ1 pot inactive, Kir21 inh 0, KCNK9 block inactive and KCNK3 block inactive.
Screening Cc1ccc(NC(=O)c2cc(S(=O)(=O)N3CCCC3)cn2C)cc1 returned hERG protect -11.0, KCNQ1 block inactive, KCNQ1 pot inactive, Kir21 inh 1.02, KCNK9 block inactive and KCNK3 block inactive.
Screening Cc1ccc(NC2(c3nnnn3-c3c(C)cccc3C)CCCCC2)cc1 returned hERG protect -5.9, KCNQ1 block inactive, KCNQ1 pot inactive, Kir21 inh 0.74, KCNK9 block -8.94*, KCNK3 block inactive, KCNK9 block conf 47.5%*, Kir2-1 spec inactive and KCNK9 uninduced 43.5%*.
For Fc1ccc(-n2nnc(-c3cccnc3)n2)cc1 the results were hERG protect -1.3, KCNQ1 block inactive, KCNQ1 pot inactive, Kir21 inh 0.93, KCNK9 block inactive and KCNK3 block inactive.

Assay outcomes deposited in PubChem BioAssay by Johns Hopkins Ion Channel Center.
